In ChEMBL document CHEMBL1132940, “Pharmacophore/receptor models for GABA(A)/BzR subtypes (alpha1beta3gamma2, alpha5beta3gamma2, and alpha6beta3gamma2) via a comprehensive ligand-mapping approach” (J Med Chem, 2000):

Key:
[1] = target: T1, GABA-A receptor; alpha-1/beta-3/gamma-2 (Homo sapiens, UniProt P14867+P18507+P28472); assay: Binding affinity for human recombinant gamma-aminobutyric-acid (GABA) A receptor alpha-1-beta-3-gamma-2; assay type: protein-complex assay
T1 sequence (P14867 whole entry): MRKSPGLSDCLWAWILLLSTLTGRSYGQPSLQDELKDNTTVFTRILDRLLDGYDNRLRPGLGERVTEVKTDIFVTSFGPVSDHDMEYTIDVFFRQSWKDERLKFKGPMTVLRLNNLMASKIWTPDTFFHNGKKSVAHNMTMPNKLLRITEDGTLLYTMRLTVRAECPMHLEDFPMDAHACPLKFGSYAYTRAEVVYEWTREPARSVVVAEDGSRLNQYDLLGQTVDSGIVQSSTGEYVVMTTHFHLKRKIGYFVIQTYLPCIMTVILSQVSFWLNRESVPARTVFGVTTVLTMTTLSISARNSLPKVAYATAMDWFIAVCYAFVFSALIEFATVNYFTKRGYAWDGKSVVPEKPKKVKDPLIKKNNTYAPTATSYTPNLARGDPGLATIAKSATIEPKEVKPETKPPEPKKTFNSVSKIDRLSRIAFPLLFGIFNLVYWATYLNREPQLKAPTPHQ
T1 sequence (P18507 whole entry): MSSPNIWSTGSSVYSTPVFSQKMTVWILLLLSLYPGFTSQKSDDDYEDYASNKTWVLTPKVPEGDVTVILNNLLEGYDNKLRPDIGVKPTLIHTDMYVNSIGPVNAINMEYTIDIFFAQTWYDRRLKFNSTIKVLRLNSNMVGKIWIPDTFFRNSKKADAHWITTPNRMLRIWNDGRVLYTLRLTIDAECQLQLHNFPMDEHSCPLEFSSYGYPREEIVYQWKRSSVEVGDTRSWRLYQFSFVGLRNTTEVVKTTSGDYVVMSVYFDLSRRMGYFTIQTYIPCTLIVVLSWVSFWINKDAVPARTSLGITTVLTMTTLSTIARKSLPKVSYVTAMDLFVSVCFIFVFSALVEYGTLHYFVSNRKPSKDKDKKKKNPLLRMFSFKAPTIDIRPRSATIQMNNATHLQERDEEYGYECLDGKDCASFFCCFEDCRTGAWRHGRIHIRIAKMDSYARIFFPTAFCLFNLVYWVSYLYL
T1 sequence (P28472 whole entry): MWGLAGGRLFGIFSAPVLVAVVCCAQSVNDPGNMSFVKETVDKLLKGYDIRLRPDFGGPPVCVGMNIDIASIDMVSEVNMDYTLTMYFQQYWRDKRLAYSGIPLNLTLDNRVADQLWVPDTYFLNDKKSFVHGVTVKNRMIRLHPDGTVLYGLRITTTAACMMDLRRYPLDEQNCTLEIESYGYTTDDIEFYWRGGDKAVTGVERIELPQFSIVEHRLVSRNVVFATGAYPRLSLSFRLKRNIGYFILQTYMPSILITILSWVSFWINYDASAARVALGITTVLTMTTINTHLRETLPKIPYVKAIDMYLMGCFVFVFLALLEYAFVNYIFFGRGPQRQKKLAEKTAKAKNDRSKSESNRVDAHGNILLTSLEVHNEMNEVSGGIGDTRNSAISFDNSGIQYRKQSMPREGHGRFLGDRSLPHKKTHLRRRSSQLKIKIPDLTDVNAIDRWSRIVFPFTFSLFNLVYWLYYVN

[2] = target: T2, GABA-A receptor; alpha-2/beta-3/gamma-2 (Homo sapiens, UniProt P18507+P28472+P47869); assay: Binding affinity to human recombinant gamma-aminobutyric-acid (GABA) A receptor alpha-2-beta-3-gamma-2; assay type: protein-complex assay
T2 sequence (P18507 whole entry): T1 sequence (P18507 whole entry)
T2 sequence (P28472 whole entry): T1 sequence (P28472 whole entry)
T2 sequence (P47869 whole entry): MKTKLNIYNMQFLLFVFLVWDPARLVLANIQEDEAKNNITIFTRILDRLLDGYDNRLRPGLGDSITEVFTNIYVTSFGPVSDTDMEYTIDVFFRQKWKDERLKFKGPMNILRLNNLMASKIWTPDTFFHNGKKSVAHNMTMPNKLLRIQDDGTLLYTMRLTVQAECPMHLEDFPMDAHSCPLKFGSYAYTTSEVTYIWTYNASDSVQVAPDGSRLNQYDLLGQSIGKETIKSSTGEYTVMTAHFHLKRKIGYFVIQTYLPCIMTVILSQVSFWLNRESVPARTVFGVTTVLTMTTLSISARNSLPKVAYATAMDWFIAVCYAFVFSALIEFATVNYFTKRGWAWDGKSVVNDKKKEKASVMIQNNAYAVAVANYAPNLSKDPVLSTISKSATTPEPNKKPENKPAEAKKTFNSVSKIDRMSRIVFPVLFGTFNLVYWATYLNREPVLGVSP

[3] = target: T3, GABA-A receptor; alpha-5/beta-3/gamma-2 (Homo sapiens, UniProt P18507+P28472+P31644); assay: Binding affinity for human recombinant gamma-aminobutyric-acid (GABA) A receptor alpha-5-beta-3-gamma-2; assay type: protein-complex assay
T3 sequence (P18507 whole entry): T1 sequence (P18507 whole entry)
T3 sequence (P28472 whole entry): T1 sequence (P28472 whole entry)
T3 sequence (P31644 whole entry): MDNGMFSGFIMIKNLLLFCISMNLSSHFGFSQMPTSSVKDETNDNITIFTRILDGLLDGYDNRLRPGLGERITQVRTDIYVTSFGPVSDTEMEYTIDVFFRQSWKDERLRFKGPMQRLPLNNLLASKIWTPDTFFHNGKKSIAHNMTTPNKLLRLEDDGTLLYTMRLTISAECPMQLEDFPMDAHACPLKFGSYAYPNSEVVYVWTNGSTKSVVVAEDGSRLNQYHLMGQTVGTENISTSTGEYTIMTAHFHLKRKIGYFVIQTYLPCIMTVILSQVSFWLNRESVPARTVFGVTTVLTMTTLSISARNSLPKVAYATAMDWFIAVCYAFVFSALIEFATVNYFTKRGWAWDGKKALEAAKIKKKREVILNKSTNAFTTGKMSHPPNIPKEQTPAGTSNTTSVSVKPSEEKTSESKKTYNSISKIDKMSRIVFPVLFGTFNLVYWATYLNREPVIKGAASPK

[4] = target: T4, GABA-A receptor; alpha-3/beta-3/gamma-2 (Homo sapiens, UniProt P18507+P28472+P34903); assay: Binding affinity for human recombinant gamma-aminobutyric-acid (GABA) A receptor alpha-3-beta-3-gamma-2; assay type: protein-complex assay
T4 sequence (P18507 whole entry): T1 sequence (P18507 whole entry)
T4 sequence (P28472 whole entry): T1 sequence (P28472 whole entry)
T4 sequence (P34903 whole entry): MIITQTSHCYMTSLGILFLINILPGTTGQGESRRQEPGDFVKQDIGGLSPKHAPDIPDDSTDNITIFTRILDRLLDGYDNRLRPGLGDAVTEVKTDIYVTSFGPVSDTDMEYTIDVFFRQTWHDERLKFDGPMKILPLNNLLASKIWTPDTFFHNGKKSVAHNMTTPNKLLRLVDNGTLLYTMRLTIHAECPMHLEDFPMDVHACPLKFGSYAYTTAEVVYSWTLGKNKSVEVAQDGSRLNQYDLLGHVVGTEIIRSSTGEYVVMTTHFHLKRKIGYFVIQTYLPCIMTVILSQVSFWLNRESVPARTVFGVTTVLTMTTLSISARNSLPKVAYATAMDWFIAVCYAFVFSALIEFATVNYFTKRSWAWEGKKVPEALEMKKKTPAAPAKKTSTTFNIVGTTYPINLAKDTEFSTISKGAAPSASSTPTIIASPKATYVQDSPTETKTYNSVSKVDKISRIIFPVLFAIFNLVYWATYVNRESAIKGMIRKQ

[5] = target: GABA-A receptor; alpha-6/beta-3/gamma-2 (Homo sapiens, UniProt P18507+P28472+Q16445); assay: Binding affinity for human recombinant gamma-aminobutyric-acid (GABA) A receptor alpha-6-beta-3-gamma-2; assay type: protein-complex assay
In short: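 Ltk⁻ cells expressing human α6β3γ2 were harvested by scraping into PBS, centrifuged at 3000g and resuspended in 10 mM KH₂PO₄/100 mM KCl (pH 7.4). Incubation was 1 h at 4 °C with filter harvest and scintillation counting.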

[6] = Selectivity ratio of alpha1 beta-3 gamma2 GABA A / BzR and alpha5 beta-3 gamma2 GABA A / BzR
[7] = target: T1, GABA-A receptor; alpha-1/beta-3/gamma-2; assay: Binding affinity towards human GABA-A receptor alpha-1-beta-3-gamma-2 subunits; assay type: protein-complex assay

Sequence of GABA-A receptor; alpha-6/beta-3/gamma-2 (Q16445 whole entry, one chain of several): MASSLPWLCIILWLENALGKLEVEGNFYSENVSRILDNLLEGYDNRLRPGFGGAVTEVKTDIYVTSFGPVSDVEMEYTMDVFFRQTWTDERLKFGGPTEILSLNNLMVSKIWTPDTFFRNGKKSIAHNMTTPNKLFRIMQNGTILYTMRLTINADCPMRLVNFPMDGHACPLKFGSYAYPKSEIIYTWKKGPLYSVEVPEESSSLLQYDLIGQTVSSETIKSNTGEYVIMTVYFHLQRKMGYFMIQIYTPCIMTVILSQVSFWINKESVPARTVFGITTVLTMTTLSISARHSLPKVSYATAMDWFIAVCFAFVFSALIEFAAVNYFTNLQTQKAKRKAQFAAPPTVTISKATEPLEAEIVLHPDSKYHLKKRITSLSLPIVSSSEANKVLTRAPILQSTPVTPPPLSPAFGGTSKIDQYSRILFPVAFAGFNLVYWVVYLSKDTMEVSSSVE

| Compound | Ki [1] [nM] | Ki [2] [nM] | Ki [3] [nM] | Ki [4] [nM] | Ki [5] [nM] | Ratio [6] | Ki [7] [nM] |
| --- | --- | --- | --- | --- | --- | --- | --- |
| CN1C(=O)CN=C(c2ccccc2)c2ccccc21 | 81 | 138 | 96 | 318 | > 3000 | 0.84 |  |
| CN1C(=O)CN=C(c2cccs2)c2cc(Cl)ccc21 | 19.2 | 13.2 | 11.5 | 13.4 | > 300 | 1.7 |  |
| CCOC(=O)c1ncn2c1CN(C)C(=O)c1ccccc1-2 [RO-147437] | 1.2 | 2 | 0.4 | 1.1 | > 300 | 3 |  |
| CN1C(=O)CN=C(c2cccs2)c2cc(F)ccc21 | 141 | 215 | 65.5 | 205 | > 300 | 2.15 |  |
| C#Cc1ccc2c(c1)C(c1ccccc1)=NCC(=O)N2C | 76.3 | 42.1 | 6.8 | 47.4 | > 3000 | 11.2 |  |
| CN1C(=O)CN=C(c2ccccc2)c2cc(Br)ccc21 | 9.4 | 9.3 | 7.7 | 31 | > 3000 | 1.22 |  |
| Fc1ccc2c(c1)[nH]c1c3c4ccccc4nc-3c[nH]c12 | 5.1 | 10.4 | 260 | 18.4 | > 10000 |  |  |
| CN1C(=O)CN=C(c2ccco2)c2cc(Cl)ccc21 | > 0.23 | > 0.17 | > 0.44 | > 0.12 | > 300 |  |  |
| O=C1CN=C(c2ccccc2)c2ccccc2N1 [RO-052921] | 286 | 233 | 140 | 350 | > 3000 | 2.04 |  |
| Clc1cc2c(cn1)[nH]c1ccccc12 | 60.4 | 125 | 1000 | 126 | > 10000 |  |  |
| COc1ccc2ncc3c(=O)n(-c4ccccc4)[nH]c3c2c1 | 0.11 | 0.1 | 0.2 | 0.09 | > 10 |  |  |
| COc1ccc2c(c1)[nH]c1c2ncc2[nH]c3ccccc3c21 | 3.4 | 11.7 | 225 | 11 | > 10000 |  |  |
| O=[N+]([O-])c1ccc2[nH]c3c[nH]c4c5ccccc5nc-4c3c2c1 | 244 | 500 | 1560 | 532 | > 10000 |  |  |
| c1ccc(COc2ccc3c(c2)[nH]c2c3ncc3[nH]c4ccccc4c32)cc1 | 432 | 3000 | > 10000 | 3000 | > 10000 |  |  |
| C[Si](C)(C)C#Cc1ccc(-n2[nH]c3c(cnc4ccccc43)c2=O)cc1 | 3 | 3.7 | 24 | 4.7 | > 1000 |  |  |
| O=c1c2c[nH]c3ccc(Br)cc3c-2nn1-c1ccccc1 | 0.06 | 0.08 | 0.12 | 0.05 | 4 |  |  |
| CCOC(=O)c1cc2c3cc(OCc4ccccc4)ccc3nc-2c[nH]1 | 7.2 | 169 | 271 | 284 | > 10000 |  |  |
| CCOC(=O)c1[nH]cc2nc3ccc(O)cc3c-2c1COC | 2 | 5.4 | 18.5 | 10.8 | 3000 |  |  |
| COc1ccc2c(c1)ncc1c(=O)n(-c3ccccc3)[nH]c12 | 1.34 | 1.31 | 0.84 | 1.26 | 2.03 |  |  |
| CN1C(=O)CN=C(c2ccccc2)c2cc(C#N)ccc21 | 320 | 310 | 265 | 350 | > 3000 | 1.2 |  |
| CC(C)(C)C(=O)Oc1ccc2c(c1)[nH]c1c3c4ccccc4nc-3c[nH]c12 |  |  | > 3000 |  | > 10000 |  | 156 |
| S=C=Nc1cc2c3ccccc3nc-2c[nH]1 | 67.2 | 120 | > 3000 | 141 | > 10000 |  |  |
| CC(C)(C)OC(=O)c1ncn2c1[C@@H]1CCCN1C(=O)c1c(Br)cccc1-2 [BRETAZENIL] | 0.35 | 0.64 | 0.5 | 0.2 | 12.7 |  |  |
| CN1C(=O)CN=C(C2CCC2)c2cc(F)ccc21 | > 300 | > 300 | > 300 | > 300 | > 300 |  |  |
| CN1C(=O)CN=C(c2ccccc2)c2cc(C#C[Si](C)(C)C)ccc21 | 94 | 73 | 63 | 203 | > 3000 | 1.49 |  |
| O=C1CN=C(c2cccs2)c2cc(F)ccc2N1 | 175 | 335 | 150 | 405 | > 300 | 1.17 |  |
| COCc1c(SC#N)[nH]cc2nc3ccc(OCc4ccccc4)cc3c1-2 | 25 | 82.6 | 159 | 58.8 | > 10000 |  |  |
